Laboratory results from paper PMC6980386 (Traffic (Copenhagen, Denmark), 2019).
Entries after “also recorded” stand apart in the source; their conditions may differ.

Legend:
[1] = target: FL huCD4 H9A (Homo sapiens, UniProt P01730, H9A); assay: CADA down-modulation of cellular huCD4; assay type: cell-based
In short: (§1)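 HEK293T cells, seeded overnight in DMEM with 10% serum, 1 mM sodium pyruvate and 0.075% NaHCO₃, were lipofected with full-length human CD4 (WT or mutant). Test compound in DMSO was added 6 h post-transfection as 1:5 serial dilutions (50–0.016 μM) for 48 h. Surface CD4 was stained with FITC/APC anti-CD4 (SK3) and read by flow cytometry. IC50 is 50% of the untreated signal, from four-parameter fits of ≥3 replicate experiments. FC is mutant/WT mean IC50.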

[2] = target: FL huCD4 L10A (Homo sapiens, UniProt P01730, L10A); assay: CADA down-modulation of cellular huCD4; assay type: cell-based
In short: as §1

[3] = target: FL huCD4 L16A (Homo sapiens, UniProt P01730, L16A); assay: CADA down-modulation of cellular huCD4; assay type: cell-based
In short: as §1

[4] = target: FL huCD4 A22V (Homo sapiens, UniProt P01730, A22V); assay: CADA down-modulation of cellular huCD4; assay type: cell-based
In short: as §1

[5] = target: FL huCD4 G25A (Homo sapiens, UniProt P01730, G25A); assay: CADA down-modulation of cellular huCD4; assay type: cell-based
In short: as §1

[6] = target: FL huCD4 K26A (Homo sapiens, UniProt P01730, K26A); assay: CADA down-modulation of cellular huCD4; assay type: cell-based
In short: as §1

[7] = target: FL huCD4 L30A (Homo sapiens, UniProt P01730, L30A); assay: CADA down-modulation of cellular huCD4; assay type: cell-based
In short: as §1

[8] = target: huCD4_1–32-YFP G4A (Homo sapiens, UniProt P01730, G4A); assay: CADA inhibition of huCD4_1–32-YFP secretion; assay type: cell-based
In short: (§2)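 HEK293T cells were grown in DMEM with 10% FBS and 10 mM HEPES, seeded and left to adhere overnight, then transiently transfected with plasmid by Lipofectamine. Test compound was added 6 h after transfection as a 1:5 serial dilution (50 to 0.016 μM) for 48 h. Secreted YFP in the supernatant was captured on GFP-Trap magnetic beads for 1 h, washed with PBS and measured by flow cytometry. IC50 is the concentration that halves the signal relative to the untreated control, taken from a four-parameter fit of at least three replicate experiments. FC is the mutant mean IC50 divided by the WT mean IC50.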

[9] = target: huCD4_1–32-YFP H9A (Homo sapiens, UniProt P01730, H9A); assay: CADA inhibition of huCD4_1–32-YFP secretion; assay type: cell-based
In short: as §2

[10] = target: huCD4_1–32-YFP L14A (Homo sapiens, UniProt P01730, L14A); assay: CADA inhibition of huCD4_1–32-YFP secretion; assay type: cell-based
In short: as §2

[11] = target: huCD4_1–32-YFP L18A (Homo sapiens, UniProt P01730, L18A); assay: CADA inhibition of huCD4_1–32-YFP secretion; assay type: cell-based
In short: as §2

[12] = target: huCD4_1–32-YFP A21V (Homo sapiens, UniProt P01730, A21V); assay: CADA inhibition of huCD4_1–32-YFP secretion; assay type: cell-based
In short: (§3)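 HEK293T cells were lipofected with human CD4 residues 1–32 fused to the N-terminus of YFP (secreted, no membrane anchor). Test compound was added 6 h post-transfection as 1:5 serial dilutions (50–0.016 μM) for 48 h. Supernatant was captured on GFP-Trap magnetic beads for 1 h, washed in PBS, and YFP was read by flow cytometry. IC50 is 50% of the untreated control, from four-parameter fits of ≥3 replicate experiments. FC is mutant/WT mean IC50.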

[13] = target: huCD4_1–32-YFP T23A (Homo sapiens, UniProt P01730, T23A); assay: CADA inhibition of huCD4_1–32-YFP secretion; assay type: cell-based
In short: as §2

[14] = target: huCD4_1–32-YFP Q24A (Homo sapiens, UniProt P01730, Q24A); assay: CADA inhibition of huCD4_1–32-YFP secretion; assay type: cell-based
In short: as §2

[15] = target: huCD4_1–32-YFP G31A (Homo sapiens, UniProt P01730, G31A); assay: CADA inhibition of huCD4_1–32-YFP secretion; assay type: cell-based
In short: as §3

[16] = target: FL huCD4 R8E (Homo sapiens, UniProt P01730, R8E); assay: CADA down-modulation of cellular huCD4; assay type: cell-based; details: HEK293T, 48h
In short: as §1

[17] = target: FL huCD4 K26R (Homo sapiens, UniProt P01730, K26R); assay: CADA down-modulation of cellular huCD4; assay type: cell-based; details: HEK293T, 48h
In short: as §1

[18] = target: FL huCD4 K26E (Homo sapiens, UniProt P01730, K26E); assay: CADA down-modulation of cellular huCD4; assay type: cell-based; details: HEK293T, 48h
In short: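 Transient transfection of HEK293T cells (Lipofectamine), seeded the night before. Test compound added 6 h post-transfection as a serial 1:5 dilution from 50 to 0.016 μM, then 48 h culture. Surface CD4 stained with FITC- or APC-labelled anti-human CD4 (clone SK3) and read by flow cytometry. IC50 is the concentration reducing signal to 50% of untreated control, interpolated from four-parameter curves (≥3 replicate experiments; 95% CI).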

[19] = system: FL huCD4 V28K; assay: CADA down-modulation of cellular huCD4; assay type: cell-based, human; details: HEK293T, 48h
In short: as §1

[20] = target: truncated huCD4 D1D2 L18A (Homo sapiens, UniProt P01730, L18A); assay: Cell-free in vitro translation and translocation; assay type: biochemical; details: 15 μM CADA
In short: (§4)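 Truncated huCD4 D1D2 (lacking glycosylation sites and membrane anchor) was made by PCR and transcribed with T7. Proteinase K protection ran 30 min on ice and was quenched with PMSF. Products were separated by SDS-PAGE and imaged by phosphor imaging. The SP-cleaved band was normalised to the matching control. Data are from 2–5 independent experiments, compared with WT by Welch t test.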

[21] = target: truncated huCD4 D1D2 Q15A;P20A (Homo sapiens, UniProt P01730, P20A/Q15A); assay: Cell-free in vitro translation and translocation; assay type: biochemical
In short: as §4

[22] = system: mouse CD4 (mCD4); details: cell surface expression of mCD4; cited from earlier work
[23] = + less, − more sensitive to CADA
[24] = read-out: Cellular huCD4 IC50 (μM) Mean, HEK293T, CADA 48h
[25] = read-out: Secreted YFP IC50 (μM) Mean, HEK293T, CADA 48h

C=C1CN(S(=O)(=O)c2ccc(C)cc2)CCCN(Cc2ccccc2)CCCN(S(=O)(=O)c2ccc(C)cc2)C1 [CADA, Cyclotriazadisulfonamide]
Cellular huCD4 FC (fold change of mean IC50 relative to WT) [1, 23]: +1.1 | IC50 [1, 24]: 0.62 µM | Cellular huCD4 FC (fold change of mean IC50 relative to WT) [2, 23]: −2.7 | IC50 [2, 24]: 0.2 µM | Cellular huCD4 FC (fold change of mean IC50 relative to WT) [3, 23]: −4.9 | IC50 [3, 24]: 0.11 µM | Cellular huCD4 FC (fold change of mean IC50 relative to WT) [4, 23]: +1.5 | IC50 [4, 24]: 0.79 µM | Cellular huCD4 FC (fold change of mean IC50 relative to WT) [5, 23]: +1.1 | IC50 [5, 24]: 0.61 µM | Cellular huCD4 FC (fold change of mean IC50 relative to WT) [6, 23]: +2.7 | IC50 [6, 24]: 1.44 µM | Cellular huCD4 FC (fold change of mean IC50 relative to WT) [7, 23]: +1.6 | IC50 [7, 24]: 0.84 µM | Secreted YFP FC (fold change of mean IC50 relative to WT) [8, 23]: −1.4 | IC50 [8, 25]: 0.91 µM | Secreted YFP FC (fold change of mean IC50 relative to WT) [9, 23]: +1.7 | IC50 [9, 25]: 2.13 µM | Secreted YFP FC (fold change of mean IC50 relative to WT) [10, 23]: −1.1 | IC50 [10, 25]: 1.12 µM | Secreted YFP FC (fold change of mean IC50 relative to WT) [11, 23]: −1.9 | IC50 [11, 25]: 0.67 µM | Secreted YFP FC (fold change of mean IC50 relative to WT) [12, 23]: −1.6 | IC50 [12, 25]: 0.77 µM | Secreted YFP FC (fold change of mean IC50 relative to WT) [13, 23]: +1.9 | IC50 [13, 25]: 2.36 µM | Secreted YFP FC (fold change of mean IC50 relative to WT) [14, 23]: +3.3 | IC50 [14, 25]: 4.22 µM | Secreted YFP FC (fold change of mean IC50 relative to WT) [15, 23]: +2.0 | IC50 [15, 25]: 2.56 µM | sensitivity to CADA [16]: reduced sensitivity to CADA | sensitivity to CADA [17]: kept full sensitivity to CADA | sensitivity to CADA [18]: copied the alanine substitution phenotypes | increase in sensitivity to CADA (smaller IC50) relative to WT [19]: more than 3 fold | sensitivity of translocation towards CADA compared to WT [20]: higher sensitivity towards CADA | inhibitory effect of CADA on protein translocation compared to WT ([21]; 15 μM CADA): responded significantly less to CADA | effect of CADA on co-translational translocation ([21]; increasing doses of CADA): full resistance to CADA | sensitivity of mouse CD4 to CADA [22]: not affected by CADA; also recorded: completely resistant to CADA
